# According to ChEMBL document CHEMBL2146414, “Lignan derivatives from Krameria lappacea roots inhibit acute inflammation in vivo and pro-inflammatory mediators in vitro” (J Nat Prod, 2011):
# Activity calls are given as the source filed them. No cut-off for these calls is given here.
# Columns and labels:
# [1] = molecular target: T1, Polyunsaturated fatty acid 5-lipoxygenase (Homo sapiens, UniProt P09917); assay: Inhibition of 5-lipoxygenase in human neutrophils assessed as inhibition of LTB4 production
# T1 sequence (P09917 whole entry): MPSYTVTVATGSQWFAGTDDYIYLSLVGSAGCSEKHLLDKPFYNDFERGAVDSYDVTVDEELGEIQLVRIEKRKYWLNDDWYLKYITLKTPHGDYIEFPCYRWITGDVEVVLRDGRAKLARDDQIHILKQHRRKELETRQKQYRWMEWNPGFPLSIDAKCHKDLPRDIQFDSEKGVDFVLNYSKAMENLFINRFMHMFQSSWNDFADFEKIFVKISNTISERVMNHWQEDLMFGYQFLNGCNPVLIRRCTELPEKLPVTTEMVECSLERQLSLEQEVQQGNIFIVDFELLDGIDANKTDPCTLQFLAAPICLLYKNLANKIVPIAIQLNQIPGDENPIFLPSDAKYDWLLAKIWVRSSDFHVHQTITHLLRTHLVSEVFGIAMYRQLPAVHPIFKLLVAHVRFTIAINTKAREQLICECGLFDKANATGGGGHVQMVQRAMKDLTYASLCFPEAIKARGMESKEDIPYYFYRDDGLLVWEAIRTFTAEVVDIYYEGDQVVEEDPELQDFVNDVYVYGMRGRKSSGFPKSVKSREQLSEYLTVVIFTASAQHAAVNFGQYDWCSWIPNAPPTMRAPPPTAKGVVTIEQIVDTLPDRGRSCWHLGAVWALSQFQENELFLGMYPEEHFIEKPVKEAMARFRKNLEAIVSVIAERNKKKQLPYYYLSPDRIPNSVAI
# In short: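 Stimulated human neutrophilic granulocytes; 5-LO-mediated LTB4 formation measured; samples dissolved in ethanol. IC50 from at least three concentrations, duplicates, at least three independent experiments, by nonlinear regression.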
# [2] = molecular target: T2, Glucocorticoid receptor (Homo sapiens) (UniProt P04150); assay: Activation of GR transfected in HEK293 cells at 10 uM after 18 hrs by firefly luciferase reporter gene-based luminescence assay; type: cell-based
# T2 sequence (whole entry): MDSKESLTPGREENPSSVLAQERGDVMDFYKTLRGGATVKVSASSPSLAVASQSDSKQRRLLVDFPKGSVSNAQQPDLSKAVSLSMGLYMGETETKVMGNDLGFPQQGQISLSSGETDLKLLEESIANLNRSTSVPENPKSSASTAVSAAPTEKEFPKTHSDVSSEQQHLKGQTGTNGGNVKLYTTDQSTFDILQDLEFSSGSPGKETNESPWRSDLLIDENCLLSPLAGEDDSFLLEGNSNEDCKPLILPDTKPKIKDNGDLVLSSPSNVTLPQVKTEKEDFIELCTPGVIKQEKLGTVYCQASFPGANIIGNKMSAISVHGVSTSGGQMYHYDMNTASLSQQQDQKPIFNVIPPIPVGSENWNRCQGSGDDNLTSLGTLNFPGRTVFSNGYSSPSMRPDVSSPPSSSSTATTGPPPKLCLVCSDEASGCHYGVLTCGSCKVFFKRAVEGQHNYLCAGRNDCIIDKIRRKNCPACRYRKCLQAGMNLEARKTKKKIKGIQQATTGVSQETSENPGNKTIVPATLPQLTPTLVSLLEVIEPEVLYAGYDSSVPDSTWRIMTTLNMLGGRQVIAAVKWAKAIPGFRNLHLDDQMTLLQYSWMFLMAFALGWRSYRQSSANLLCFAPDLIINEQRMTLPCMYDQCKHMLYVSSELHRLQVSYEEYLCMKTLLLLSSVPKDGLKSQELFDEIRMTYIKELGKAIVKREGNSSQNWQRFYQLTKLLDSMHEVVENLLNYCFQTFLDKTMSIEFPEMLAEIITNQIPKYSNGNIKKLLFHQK
# [3] = molecular target: T3, Inhibitor of nuclear factor kappa-B kinase subunit beta (Homo sapiens) (UniProt O14920); assay: Inhibition of human IKK2 assessed as reduction in substrate phosphorylation at 10 uM by ELISA
# T3 sequence (whole entry): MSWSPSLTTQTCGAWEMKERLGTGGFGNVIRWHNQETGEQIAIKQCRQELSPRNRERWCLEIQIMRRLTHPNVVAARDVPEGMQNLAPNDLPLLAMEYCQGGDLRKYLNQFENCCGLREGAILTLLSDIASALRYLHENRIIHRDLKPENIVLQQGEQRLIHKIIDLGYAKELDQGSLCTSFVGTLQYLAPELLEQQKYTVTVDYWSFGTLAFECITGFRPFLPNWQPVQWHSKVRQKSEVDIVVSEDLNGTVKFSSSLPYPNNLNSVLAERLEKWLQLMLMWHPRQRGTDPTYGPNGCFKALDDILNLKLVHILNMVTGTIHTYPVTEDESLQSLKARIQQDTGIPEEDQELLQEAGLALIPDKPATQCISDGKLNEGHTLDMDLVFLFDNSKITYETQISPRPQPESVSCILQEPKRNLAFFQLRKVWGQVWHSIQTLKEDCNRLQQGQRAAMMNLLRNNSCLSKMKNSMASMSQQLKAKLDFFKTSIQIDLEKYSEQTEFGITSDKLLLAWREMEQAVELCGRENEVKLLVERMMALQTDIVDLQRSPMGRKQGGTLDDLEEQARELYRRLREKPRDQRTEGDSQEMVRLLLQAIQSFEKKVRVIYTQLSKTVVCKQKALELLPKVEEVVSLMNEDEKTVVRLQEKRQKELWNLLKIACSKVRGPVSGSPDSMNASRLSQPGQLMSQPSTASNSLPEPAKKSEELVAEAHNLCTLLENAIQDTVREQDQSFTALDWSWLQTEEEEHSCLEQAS
# Mus musculus = assay: Antiinflammatory activity in CD1 mouse ear dermatitis model assessed as inhibition of Croton oil-induced ear edema at 0.10 umol administered topically per cm'2 of ear measured after induction of dermatitis relative to untreated control; type: functional
# In short: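 Male CD-1 mice (28–32 g), anesthetized with ketamine 145 mg/kg i.p.; right ear (about 1 cm2) given 80 μg croton oil in 15 μL acetone, with test substance co-applied in acetone; left ear left untreated. Controls received irritant only. 6 mm punches taken from both ears; edema = weight difference treated minus untreated; % inhibition vs controls. ID50 by graphic interpolation of log dose–effect curves; ANOVA with Dunnett's test.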
Compound,IC50 [1] [µM],Activity [2],inhibition [3],inhibition (INH) (Mus musculus) [%]
COc1ccc(-c2cc3cc(CCCO)ccc3o2)c(O)c1,27.2,inactive,inactive,25
C/C=C/c1ccc2c(c1)[C@H](CO)[C@@H](c1ccc(O)cc1)O2,> 50,inactive,inactive,17
C[C@@H]1[C@H](C)[C@@H](c2ccc(O)cc2)O[C@@H]1c1ccc(O)cc1,> 50,inactive,inactive,19
C/C=C/c1ccc2c(c1)[C@@H](C)[C@H](c1ccc(O)cc1)O2,18.4,inactive,inactive,25
C[C@@H]1[C@H](C)[C@@H](c2ccc(O)cc2)O[C@H]1c1ccc(O)cc1,> 50,inactive,inactive,14
C/C=C/c1ccc2oc(-c3ccc(OC)cc3O)cc2c1 [RATANIAPHENOL I],> 50,inactive,inactive,9
C/C=C/c1ccc2oc(-c3ccc(O)cc3)cc2c1,> 50,inactive,inactive,14
COc1cc(O)ccc1-c1cc2cc(CCCO)ccc2o1,41.4,inactive,inactive,13
C/C=C/c1ccc2oc(-c3ccc(O)cc3OC)cc2c1 [RATANIAPHENOL III],> 50,inactive,inactive,12
C/C=C/c1ccc2oc(-c3ccc(O)cc3)c(C)c2c1 [RATANIAPHENOL II],> 50,inactive,inactive,13
C/C=C/c1ccc2oc(-c3ccc(O)cc3O)cc2c1,> 50,inactive,inactive,15
